The nature of data set [1]: Half life was reported. Format: ADME. The gist of the method: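 Hydrolysis of the chloroethyl mustard groups was measured in phosphate buffer, pH 7.4, at 37 °C. Products were separated by HPLC on a 25 cm ODS column. t1/2 was calculated with a standard kinetic program. The method was not applied to bromo, iodo or mesyl mustards.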
The target in data set [2] is T1, Carboxypeptidase G2 (Pseudomonas aeruginosa (strain ATCC 15692 / PAO1 / 1C / PRS 101 / LMG12228)) (UniProt Q9I056).
T1 sequence (whole entry): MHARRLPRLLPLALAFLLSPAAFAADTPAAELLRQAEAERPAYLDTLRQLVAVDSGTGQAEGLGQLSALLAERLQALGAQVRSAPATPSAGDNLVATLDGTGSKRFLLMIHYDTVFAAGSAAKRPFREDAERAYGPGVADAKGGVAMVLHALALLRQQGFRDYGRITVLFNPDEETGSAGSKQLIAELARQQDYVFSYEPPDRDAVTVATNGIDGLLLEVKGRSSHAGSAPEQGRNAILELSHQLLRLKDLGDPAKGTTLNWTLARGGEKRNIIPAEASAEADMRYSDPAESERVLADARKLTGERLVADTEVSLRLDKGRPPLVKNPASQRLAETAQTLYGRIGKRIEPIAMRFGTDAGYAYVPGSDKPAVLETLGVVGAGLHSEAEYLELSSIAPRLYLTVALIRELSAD
Kind of data set: Ratio of kcat/Km for carboxypeptidase G2; unstable. In a few lines: (§1)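 CPG2 cleavage of the glutamate oxycarbonyl/carbamoyl bond was followed spectrophotometrically. Prodrug and drug were scanned at 200–350 nm, and the wavelength of maximal absorbance difference was chosen. Initial rates of conversion were measured over a range of prodrug and CPG2 concentrations. KM and Vmax came from Michaelis–Menten fits. kcat was Vmax divided by the CPG2 concentration in the reaction.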

In data set [3] the target is T1, Carboxypeptidase G2 (Pseudomonas aeruginosa (strain ATCC 15692 / PAO1 / 1C / PRS 101 / LMG12228)). Description: (§2) Ability to act as substrate for Carboxypeptidase G2; unstable. The gist of the method:
as §1

Another data set concerns LoVo. Description: Cytotoxicity against colorectal tumor cell line LoVo 1 hour after incubation. Type of data set: functional, cell-based. Particulars: Homo sapiens. The gist of the method:
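LoVo colorectal cells (2.5 × 10^3/well) were exposed to a range of prodrug or parent drug concentrations for 1 h, then washed. The cells were grown a further 3 days at 37 °C, fixed, and stained with sulforhodamine B to measure cellular protein. Treated wells were compared with untreated controls to give IC50. The ratio is prodrug IC50 over drug IC50.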

The target in data set [4] is T1, Carboxypeptidase G2 (Pseudomonas aeruginosa (strain ATCC 15692 / PAO1 / 1C / PRS 101 / LMG12228)). Description: Ratio of kcat/Km for carboxypeptidase G2 activity. The gist of the method:
as §1

The target is the same in data set [5]. Kind of data set: (§3) Ability to act as substrate for Carboxypeptidase G2. The gist of the method: as §1
Data set [6] shares this target. Kind of data set: (§4) Ability to act as substrate for Carboxypeptidase G2; Not substrate. In a few lines: as §1
For data set [7] the target is unchanged. Description: Ratio of kcat/Km for carboxypeptidase G2; Not substrate. In a few lines:
as §1

Substrate in data set [8]: O=C(O)CC[C@H](NC(=O)Oc1ccc(N(CCI)CCI)c(F)c1)C(=O)O
The description is as §4. In a few lines: as §1

Substrate in data set [9]: O=C(O)CC[C@H](NC(=O)Oc1ccc(N(CCBr)CCBr)c(F)c1)C(=O)O
The description is as §4. In a few lines:
as §1

Substrate in data set [10]: O=C(O)CC[C@H](NC(=O)Oc1ccc(N(CCCl)CCCl)c(Cl)c1)C(=O)O
The data set is described as §4. The gist of the method: as §1

Substrate in data set [11]: O=C(O)CC[C@H](NC(=O)Oc1ccc(N(CCCl)CCCl)c(F)c1)C(=O)O
The data set is described as §2. The gist of the method: as §1

Substrate in data set [12]: Cc1cc(N(CCCl)CCCl)ccc1OC(=O)N[C@@H](CCC(=O)O)C(=O)O
The description is as §3. In a few lines:
as §1

Substrate in data set [13]: O=C(O)CC[C@H](NC(=O)Nc1ccc(N(CCBr)CCBr)c(F)c1)C(=O)O
The description is as §3. The gist of the method: as §1

Substrate in data set [14]: O=C(O)CC[C@H](NC(=O)Nc1ccc(N(CCCl)CCCl)c(Cl)c1)C(=O)O
The data set is described as §3. In a few lines: as §1

Substrate in data set [15]: O=C(O)CC[C@H](NC(=O)Nc1ccc(N(CCCl)CCCl)c(F)c1)C(=O)O
The description is as §3. The gist of the method: as §1

Substrate in data set [16]: Cc1cc(OC(=O)N[C@@H](CCC(=O)O)C(=O)O)ccc1N(CCCl)CCCl
The description is as §3. In a few lines: as §1

Substrate in data set [17]: O=C(O)CC[C@H](NC(=O)Oc1ccc(N(CCBr)CCBr)cc1)C(=O)O
The data set is described as §3. The gist of the method:
as §1

Substrate in data set [18]: N#Cc1cc(NC(=O)N[C@@H](CCC(=O)O)C(=O)O)ccc1N(CCCl)CCCl
Described as §3. In a few lines: as §1

Substrate in data set [19]: O=C(O)CC[C@H](NC(=O)Oc1ccc(N(CCI)CCI)cc1)C(=O)O
The data set is described as §3. In a few lines:
as §1

Substrate in data set [20]: O=C(O)CC[C@H](NC(=O)Oc1ccc(N(CCCl)CCCl)cc1Cl)C(=O)O
The description is as §3. In a few lines: as §1

Substrate in data set [21]: CC(C)c1cc(OC(=O)N[C@@H](CCC(=O)O)C(=O)O)ccc1N(CCCl)CCCl
The data set is described as §3. In a few lines:
as §1

The source made the active and inactive calls. The rule behind the calls is not given here.

The term half-life denotes the time in which the quantity being followed falls by half. What is called IC50 is the concentration needed to halve the response being measured. The low end stands for higher potency, the high end for lower potency. `O=C(O)CC[C@H](NC(=O)Oc1ccc(N(CCCl)CCCl)c(F)c1)C(=O)O` gave a half-life in [1] of 19 min. The Ratio entry in [2] is reported as “Unstable”. Also, the k cat entry in data set [3] is reported as “Unstable”. In the data set on LoVo, this molecule gave an IC50 of 53 µM.

`O=C(O)CC[C@H](NC(=O)Nc1ccc(N(CCCl)CCCl)c(F)c1)C(=O)O` had a half-life in data set [1] of 6.8 min. Besides, the Ratio in [4] was 3.4. Moreover, the IC50 with LoVo was > 500 µM. The same molecule displayed a k cat in data set [5] of 9.3 s⁻¹.

In data set [1], `CC(C)c1cc(OC(=O)N[C@@H](CCC(=O)O)C(=O)O)ccc1N(CCCl)CCCl` yielded a half-life of 2.2 min. Moreover, the Ratio in [4] was determined as 0.2. In the data set with LoVo, half-maximal inhibition (IC50) required 36.7 µM. The k cat in [5] was 12.6 s⁻¹.

With `O=C(O)CC[C@H](NC(=O)Nc1ccc(N(CCBr)CCBr)c(F)c1)C(=O)O`, in [4], the Ratio was 2.7. Further, the IC50 with LoVo is 298 µM. Further, the k cat in data set [5] amounted to 14.5 s⁻¹.

Consider `O=C(O)CC[C@H](NC(=O)Nc1ccc(N(CCCl)CCCl)c(Cl)c1)C(=O)O`, for which, in data set [1], the half-life came out at 2.8 min. The Ratio in [4] came to 7.8. This molecule also displayed an IC50 in the data set on LoVo of 330 µM. The same molecule came in with a k cat in data set [5] of 9.4 s⁻¹.

For `O=C(O)CC[C@H](NC(=O)Oc1ccc(N(CCCl)CCCl)cc1Cl)C(=O)O`, in data set [1], the half-life turned out to be 186 min. Moreover, in data set [4], the Ratio came out at 0.7. In the data set with LoVo, this molecule registered an IC50 of 86.7 µM. Besides, in data set [5], the k cat stood at 50.5 s⁻¹.

As for `Cc1cc(N(CCCl)CCCl)ccc1OC(=O)N[C@@H](CCC(=O)O)C(=O)O`, the half-life in data set [1] is 33 min. In data set [4], the Ratio came to 0.6. The IC50 in the data set with LoVo turned out to be 437 µM. The molecule also showed a k cat in data set [5] of 13 s⁻¹.

Regarding `O=C(O)CC[C@H](NC(=O)Oc1ccc(N(CCBr)CCBr)c(F)c1)C(=O)O`, in data set [6], the k cat entry is “Not substrate”. Further, in data set [7], the Ratio result is “inactive”. In the data set with LoVo, this molecule came in with a half-inhibitory concentration (IC50) of 46.2 µM.

In data set [1], `Cc1cc(OC(=O)N[C@@H](CCC(=O)O)C(=O)O)ccc1N(CCCl)CCCl` had a half-life of 1.6 min. Moreover, in data set [4], the Ratio is 2.3. In the data set on LoVo, this molecule gave an IC50 of 116 µM. The molecule further had a k cat in [5] of 30 s⁻¹.

Turning to `O=C(O)CC[C@H](NC(=O)Oc1ccc(N(CCI)CCI)c(F)c1)C(=O)O`, the k cat result in [6] is “Not substrate”. In addition, the Ratio result in data set [7] is “inactive”. In the data set on LoVo, this molecule gave an IC50 of 24.5 µM.

`O=C(O)CC[C@H](NC(=O)Oc1ccc(N(CCCl)CCCl)c(Cl)c1)C(=O)O`: the half-life in data set [1] came to 1.7 min. Moreover, the k cat entry in [6] was “Not substrate”. Also, the Ratio result in [7] is “inactive”. This molecule also came in with a half-inhibitory concentration (IC50) in the data set on LoVo of 9.4 µM.

With `O=C(O)CC[C@H](NC(=O)Oc1ccc(N(CCI)CCI)cc1)C(=O)O`, the Ratio in data set [4] was 14.8. The molecule further registered an IC50 in the data set on LoVo of 47.2 µM. For the same molecule, the k cat in [5] is 29.5 s⁻¹.

For `O=C(O)CC[C@H](NC(=O)Oc1ccc(N(CCBr)CCBr)cc1)C(=O)O`, in the data set on LoVo, 9.4 µM corresponded to half-maximal inhibition (IC50). Also, the k cat in data set [5] was 60 s⁻¹.

In data set [1], `N#Cc1cc(NC(=O)N[C@@H](CCC(=O)O)C(=O)O)ccc1N(CCCl)CCCl` displayed a half-life of 61 min. Moreover, the Ratio in data set [4] was 1. Also, in the data set on LoVo, the IC50 is > 500 µM. The molecule also returned a k cat in data set [5] of 8.4 s⁻¹.

B1: Carboxypeptidase G2 (Pseudomonas aeruginosa (strain ATCC 15692 / PAO1 / 1C / PRS 101 / LMG12228)), Q9I056 (protein)
chain: T1 sequence (whole entry)
The Km is the concentration of substrate that gives half-maximal velocity. As for B1, the Km result is “Not substrate” in data set [8]; “Not substrate” in [9]; “Not substrate” in data set [10]; “Unstable” in data set [11]; 23.5 µM in [12]; 5.4 µM in [13]. The Michaelis-Menten constant (Km) was 1.2 µM in data set [14]; 2.7 µM in [15]; 13 µM in [16]; 6.2 µM in data set [17]; 8.3 µM in [18]; 2 µM in data set [19]. Besides, the Km in data set [20] was 76.5 µM; in data set [21], 56 µM.

For the origin of these results see ChEMBL document CHEMBL1128221 (J Med Chem, 1995).
